# From ChEMBL document CHEMBL1155439, “Transient receptor potential ankyrin 1 (TRPA1) channel as emerging target for novel analgesics and anti-inflammatory agents” (J Med Chem, 2010)
# How the values were obtained:
# [1] = biological target: T1, Transient receptor potential cation channel subfamily A member 1 (Homo sapiens, UniProt O75762); experiment: Antagonist activity at human TRPA1 channel assessed as inhibition of allyl isothiocyanate-induced intracellular calcium influx; format: functional, cell-based
# T1 sequence (O75762 whole entry): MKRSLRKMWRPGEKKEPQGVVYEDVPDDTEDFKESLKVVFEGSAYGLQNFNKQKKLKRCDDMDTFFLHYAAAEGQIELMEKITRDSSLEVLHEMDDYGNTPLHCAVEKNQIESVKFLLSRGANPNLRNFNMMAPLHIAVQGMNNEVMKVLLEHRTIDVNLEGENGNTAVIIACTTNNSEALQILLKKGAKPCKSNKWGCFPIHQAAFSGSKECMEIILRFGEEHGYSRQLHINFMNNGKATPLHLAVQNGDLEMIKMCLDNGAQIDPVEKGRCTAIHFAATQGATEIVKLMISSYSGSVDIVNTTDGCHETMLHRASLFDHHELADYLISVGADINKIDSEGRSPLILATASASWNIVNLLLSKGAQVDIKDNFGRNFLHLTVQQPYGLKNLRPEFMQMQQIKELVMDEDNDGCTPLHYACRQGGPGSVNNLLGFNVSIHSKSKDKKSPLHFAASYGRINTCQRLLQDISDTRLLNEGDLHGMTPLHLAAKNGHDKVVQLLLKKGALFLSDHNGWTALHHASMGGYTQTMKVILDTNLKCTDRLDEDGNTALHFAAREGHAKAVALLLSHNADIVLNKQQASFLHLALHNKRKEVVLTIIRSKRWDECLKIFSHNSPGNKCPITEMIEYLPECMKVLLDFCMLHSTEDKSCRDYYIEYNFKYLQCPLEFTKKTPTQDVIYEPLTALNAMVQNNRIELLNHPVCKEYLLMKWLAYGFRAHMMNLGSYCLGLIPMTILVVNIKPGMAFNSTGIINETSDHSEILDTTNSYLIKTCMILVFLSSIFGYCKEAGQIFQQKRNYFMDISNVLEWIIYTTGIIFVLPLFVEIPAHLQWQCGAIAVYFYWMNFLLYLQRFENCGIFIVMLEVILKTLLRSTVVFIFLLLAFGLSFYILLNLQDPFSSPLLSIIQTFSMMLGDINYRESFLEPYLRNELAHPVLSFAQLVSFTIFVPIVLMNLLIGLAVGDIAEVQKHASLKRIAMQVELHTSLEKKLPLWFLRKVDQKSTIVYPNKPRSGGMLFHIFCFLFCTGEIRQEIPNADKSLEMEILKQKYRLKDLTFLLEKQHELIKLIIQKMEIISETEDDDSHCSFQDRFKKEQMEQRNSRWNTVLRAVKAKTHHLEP
# [2] = biological target: T1, Transient receptor potential cation channel subfamily A member 1; experiment: Antagonist activity at human TRPA1 channel expressed in CHO cells assessed as inhibition of cinnamaldehyde-induced intracellular calcium influx; format: functional, cell-based
# [3] = biological target: T1, Transient receptor potential cation channel subfamily A member 1; experiment: Agonist activity at human TRPA1 channel expressed in HEK293 cells assessed as increase in membrane currents; format: functional, cell-based
# [4] = biological target: T1, Transient receptor potential cation channel subfamily A member 1; experiment: Agonist activity at human TRPA1 channel expressed in HEK293 cells assessed as increase in intracellular calcium influx; format: functional, cell-based
# [5] = biological target: T1, Transient receptor potential cation channel subfamily A member 1; experiment: Antagonist activity at TRPA1 channel at 1 uM; format: functional
# [6] = biological target: T1, Transient receptor potential cation channel subfamily A member 1; experiment: Antagonist activity at TRPA1 channel at 10 uM; format: functional
# [7] = biological target: T1, Transient receptor potential cation channel subfamily A member 1; experiment: Antagonist activity at TRPA1 channel; format: functional
# [8] = biological target: Transient receptor potential cation channel subfamily A member 1 (Mus musculus, UniProt Q8BLA8); experiment: Agonist activity at mouse TRPA1 channel expressed in CHO cells assessed as increase in intracellular calcium influx; format: functional, cell-based
# Transient receptor potential cation channel subfamily A member 1 (Mus musculus, UniProt Q8BLA8), sequence (Q8BLA8 whole entry): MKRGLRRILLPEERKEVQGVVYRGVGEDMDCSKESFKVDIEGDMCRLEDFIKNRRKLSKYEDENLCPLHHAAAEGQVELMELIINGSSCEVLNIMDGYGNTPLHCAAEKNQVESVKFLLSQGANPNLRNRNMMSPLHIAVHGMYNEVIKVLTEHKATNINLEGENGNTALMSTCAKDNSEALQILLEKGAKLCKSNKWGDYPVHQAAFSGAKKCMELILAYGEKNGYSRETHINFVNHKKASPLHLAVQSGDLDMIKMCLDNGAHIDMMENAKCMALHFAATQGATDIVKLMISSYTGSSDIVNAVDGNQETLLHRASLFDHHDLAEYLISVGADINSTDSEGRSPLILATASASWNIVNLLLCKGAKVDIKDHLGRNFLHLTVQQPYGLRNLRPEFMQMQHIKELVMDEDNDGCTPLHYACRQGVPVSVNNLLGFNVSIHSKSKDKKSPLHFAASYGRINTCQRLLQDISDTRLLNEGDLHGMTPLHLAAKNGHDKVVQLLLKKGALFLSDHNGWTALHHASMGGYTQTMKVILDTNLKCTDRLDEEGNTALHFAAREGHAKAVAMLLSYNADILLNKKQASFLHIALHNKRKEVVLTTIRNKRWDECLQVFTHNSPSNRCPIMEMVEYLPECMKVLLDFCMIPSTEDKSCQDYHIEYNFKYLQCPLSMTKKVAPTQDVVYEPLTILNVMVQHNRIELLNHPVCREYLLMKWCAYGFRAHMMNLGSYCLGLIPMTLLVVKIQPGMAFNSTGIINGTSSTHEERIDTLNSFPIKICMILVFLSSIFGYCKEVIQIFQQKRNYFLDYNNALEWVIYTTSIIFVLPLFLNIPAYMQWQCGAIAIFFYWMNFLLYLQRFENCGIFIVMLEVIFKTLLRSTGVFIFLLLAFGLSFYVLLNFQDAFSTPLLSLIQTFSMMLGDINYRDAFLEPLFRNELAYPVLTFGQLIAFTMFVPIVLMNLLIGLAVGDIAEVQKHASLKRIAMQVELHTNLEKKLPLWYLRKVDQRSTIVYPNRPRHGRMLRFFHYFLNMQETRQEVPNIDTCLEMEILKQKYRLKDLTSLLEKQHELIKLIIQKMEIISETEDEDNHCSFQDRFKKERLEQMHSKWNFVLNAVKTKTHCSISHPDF
# [9] = biological target: T1, Transient receptor potential cation channel subfamily A member 1; experiment: Agonist activity at human TRPA1 channel expressed in CHO cells assessed as increase in intracellular calcium levels; format: functional, cell-based
# [10] = biological target: T1, Transient receptor potential cation channel subfamily A member 1; experiment: Activation of TRPA1 channel
# Procedure, shortened: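 Cell lines transfected with TRPA1 and loaded with a calcium-sensitive dye, read on FLIPR. Calcium influx is counted as the change in fluorescence above background. Each material was tested by preincubation or by direct addition. Calcium counts are expressed as a percentage of the control calcium count.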
# [11] = biological target: T2, Transient receptor potential cation channel subfamily A member 1 (Rattus norvegicus, UniProt Q6RI86); experiment: Agonist activity at rat TRPA1 channel expressed in HEK293 cells assessed as increase in intracellular calcium influx; format: functional, cell-based
# T2 sequence (Q6RI86 whole entry): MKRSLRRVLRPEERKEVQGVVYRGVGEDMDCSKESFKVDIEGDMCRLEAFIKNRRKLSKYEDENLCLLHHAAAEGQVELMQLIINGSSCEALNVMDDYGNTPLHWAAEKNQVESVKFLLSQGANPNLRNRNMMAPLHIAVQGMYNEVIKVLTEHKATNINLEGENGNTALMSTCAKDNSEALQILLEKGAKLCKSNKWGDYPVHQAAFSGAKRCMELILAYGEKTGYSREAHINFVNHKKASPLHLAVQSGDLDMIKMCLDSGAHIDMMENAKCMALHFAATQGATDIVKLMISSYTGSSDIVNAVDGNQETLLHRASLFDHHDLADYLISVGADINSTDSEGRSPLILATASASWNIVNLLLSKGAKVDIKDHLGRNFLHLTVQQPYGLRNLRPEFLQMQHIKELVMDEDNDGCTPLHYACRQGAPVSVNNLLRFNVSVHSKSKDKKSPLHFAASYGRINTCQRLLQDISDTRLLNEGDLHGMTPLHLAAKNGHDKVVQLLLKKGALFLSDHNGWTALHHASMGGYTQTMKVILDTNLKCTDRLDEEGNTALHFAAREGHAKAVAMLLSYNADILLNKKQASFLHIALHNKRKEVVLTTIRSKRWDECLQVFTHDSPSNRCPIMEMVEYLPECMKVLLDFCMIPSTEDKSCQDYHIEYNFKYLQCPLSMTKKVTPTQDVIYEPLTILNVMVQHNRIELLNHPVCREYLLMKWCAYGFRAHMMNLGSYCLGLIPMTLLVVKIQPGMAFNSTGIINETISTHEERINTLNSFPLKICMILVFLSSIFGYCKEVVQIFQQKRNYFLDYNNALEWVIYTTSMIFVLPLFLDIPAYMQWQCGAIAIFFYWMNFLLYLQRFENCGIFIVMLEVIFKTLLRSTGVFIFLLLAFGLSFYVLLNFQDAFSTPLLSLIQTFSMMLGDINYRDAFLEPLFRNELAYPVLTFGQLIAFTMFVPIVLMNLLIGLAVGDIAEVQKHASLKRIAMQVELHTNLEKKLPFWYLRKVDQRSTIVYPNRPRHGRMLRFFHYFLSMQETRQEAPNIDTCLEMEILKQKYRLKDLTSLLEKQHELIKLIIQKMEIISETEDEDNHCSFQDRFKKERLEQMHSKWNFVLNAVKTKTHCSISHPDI
# [12] = biological target: T2, Transient receptor potential cation channel subfamily A member 1; experiment: Agonist activity at TRPA1 channel in rat DRG neurons assessed as increase in intracellular calcium influx; format: functional, cell-based
# [13] = biological target: Transient receptor potential cation channel subfamily V member 1 (Homo sapiens, UniProt Q8NER1); experiment: Activation of TRPV1 channel
# Transient receptor potential cation channel subfamily V member 1 (Homo sapiens, UniProt Q8NER1), sequence (Q8NER1 whole entry): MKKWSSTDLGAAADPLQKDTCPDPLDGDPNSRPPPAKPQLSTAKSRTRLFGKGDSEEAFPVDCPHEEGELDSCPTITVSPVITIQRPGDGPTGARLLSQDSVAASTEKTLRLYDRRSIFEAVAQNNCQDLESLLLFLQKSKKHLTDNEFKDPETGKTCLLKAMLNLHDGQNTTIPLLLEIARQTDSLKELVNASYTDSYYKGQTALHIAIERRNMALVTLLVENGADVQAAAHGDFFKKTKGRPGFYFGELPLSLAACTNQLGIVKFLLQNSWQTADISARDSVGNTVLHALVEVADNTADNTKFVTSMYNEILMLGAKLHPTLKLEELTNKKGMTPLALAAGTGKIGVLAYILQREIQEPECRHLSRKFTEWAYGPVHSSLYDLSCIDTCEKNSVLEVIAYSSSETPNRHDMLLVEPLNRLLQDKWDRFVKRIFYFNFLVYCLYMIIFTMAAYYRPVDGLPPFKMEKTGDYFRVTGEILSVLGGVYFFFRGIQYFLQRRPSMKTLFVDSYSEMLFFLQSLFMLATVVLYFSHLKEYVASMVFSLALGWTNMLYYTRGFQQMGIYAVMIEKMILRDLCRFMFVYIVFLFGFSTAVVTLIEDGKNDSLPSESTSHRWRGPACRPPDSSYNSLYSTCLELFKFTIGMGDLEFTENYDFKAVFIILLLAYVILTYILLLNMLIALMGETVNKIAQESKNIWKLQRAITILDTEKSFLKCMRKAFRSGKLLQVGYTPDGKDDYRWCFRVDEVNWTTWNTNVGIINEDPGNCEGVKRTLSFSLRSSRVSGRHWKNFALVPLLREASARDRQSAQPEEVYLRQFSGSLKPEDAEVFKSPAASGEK
# [14] = biological target: T1, Transient receptor potential cation channel subfamily A member 1; experiment: Activation of TRPA1 channel expressed in CHO cells assessed as increase in intracellular calcium levels; format: cell-based
# [15] = biological target: Transient receptor potential cation channel subfamily V member 1 (Rattus norvegicus, UniProt O35433); experiment: Activation of rat TRPV1 channel
# Transient receptor potential cation channel subfamily V member 1 (Rattus norvegicus, UniProt O35433), sequence (O35433 whole entry): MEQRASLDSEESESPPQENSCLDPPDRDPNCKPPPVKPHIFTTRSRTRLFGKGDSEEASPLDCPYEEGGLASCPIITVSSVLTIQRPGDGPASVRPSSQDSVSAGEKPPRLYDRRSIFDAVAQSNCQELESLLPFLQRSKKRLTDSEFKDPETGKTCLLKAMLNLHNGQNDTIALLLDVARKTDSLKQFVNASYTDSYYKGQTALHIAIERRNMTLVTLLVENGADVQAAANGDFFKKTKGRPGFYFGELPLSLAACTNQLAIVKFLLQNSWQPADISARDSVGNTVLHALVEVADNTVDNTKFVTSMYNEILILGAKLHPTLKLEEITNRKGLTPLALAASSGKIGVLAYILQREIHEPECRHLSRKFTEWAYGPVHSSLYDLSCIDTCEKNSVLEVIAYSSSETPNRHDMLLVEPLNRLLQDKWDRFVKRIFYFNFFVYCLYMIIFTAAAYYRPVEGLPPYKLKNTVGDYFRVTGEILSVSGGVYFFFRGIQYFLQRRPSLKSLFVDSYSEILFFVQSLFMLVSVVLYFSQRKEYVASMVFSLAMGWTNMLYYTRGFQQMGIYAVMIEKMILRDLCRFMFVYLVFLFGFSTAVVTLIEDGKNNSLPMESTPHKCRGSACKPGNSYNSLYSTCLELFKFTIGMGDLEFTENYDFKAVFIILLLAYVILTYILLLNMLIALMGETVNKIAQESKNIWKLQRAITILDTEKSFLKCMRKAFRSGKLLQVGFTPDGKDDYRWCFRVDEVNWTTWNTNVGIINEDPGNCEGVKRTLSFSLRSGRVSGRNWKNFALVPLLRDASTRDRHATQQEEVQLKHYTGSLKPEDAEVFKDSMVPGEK
structure (smiles),measurement,setting,value
Cn1c(=O)c2c(ncn2CC(=O)Nc2nc(-c3cccc(F)c3)cs2)n(C)c1=O,IC50,[1],< 1000 nM
CCC(=N\O)/C(C)=C/c1cnc2ccccc2c1,IC50,[2],> 100 µM
CCC(=N\O)/C(C)=C/c1cncc2ccccc12,IC50,[2],> 100 µM
O=C1/C(=C/c2nccs2)c2ccccc2N1Cc1ccccc1,EC50,[3],5650 nM
Cc1ccc(C(C)C)cc1O [CARVACROL],EC50,[4],7 µM
CN1C(=O)c2cccc(CC(=O)Nc3nc(-c4cc(F)c(OC(F)F)c(F)c4)cs3)c2C1=O,inhibition,[5],92%
same,inhibition,[6],99%
CN1C(=O)c2cccc(CC(=O)Nc3nc(-c4ccc(C(F)(F)F)c(F)c4)cs3)c2C1=O,inhibition,[5],97%
same,inhibition,[6],100%
Cc1cc(-c2csc(NC(=O)Cc3cccc4c3C(=O)N(C)C4=O)n2)ccc1Cl,inhibition,[5],83%
same,IC50,[7],250 nM
same,inhibition,[6],91%
CO/C(O)=C1\C(C)=NC(C)=C([N+](=O)[O-])[C@H]1c1ccccc1C(F)(F)F,EC50,[8],41.5 µM
CC1(C)CCC[C@]2(C)[C@@H](C=O)C(C=O)=CC[C@@H]12 [POLYGODIAL],EC50,[9],0.059 µM
CCOc1ccccc1-c1csc(NC(=O)Cn2cnc3c2c(=O)n(C)c(=O)n3C)n1,IC50,[1],< 1000 nM
Cn1c(=O)c2c(ncn2CC(=O)Nc2nc(-c3ccccc3F)cs2)n(C)c1=O,IC50,[1],< 1000 nM
CC(C)CN1C(=O)/C(=C/C(=O)O)c2cccc(F)c21,EC50,[3],830 nM
CC(C)=CCC/C(C)=C/CC/C(C)=C/CSc1ccccc1C(=O)O [SALIRASIB],EC50,[9],5 µM
Cn1c(=O)c2c(ncn2CC(=O)Nc2nc(-c3ccc(Br)cc3)cs2)n(C)c1=O,IC50,[1],< 1000 nM
CCCCC[C@H](O)/C=C/[C@H]1C=CC(=O)[C@H]1C/C=C\CCCC(=O)O,EC50,[10],22.4 µM
C=C(C)C1CC=C(C=O)CC1 (centres undefined),EC50,[10],41 µM
CN1C(=O)c2cccc(CC(=O)Nc3nc(-c4ccc(I)cc4)cs3)c2C1=O,inhibition,[5],76%
same,IC50,[7],< 250 nM
same,inhibition,[6],95%
C=CCSSSCC=C [ALLITRIDIN],EC50,[9],0.49 µM
C=CC=O [ACROLEIN],EC50,[10],0.8 µM
CCCCC(CC)C1NC(=O)N(SC(Cl)(Cl)Cl)C1=O (centres undefined) [CHLORDANTOIN],EC50,[9],3 µM
S=C=NCCc1ccccc1 [PHENETHYLISOTHIOCYANATE],EC50,[10],10 µM
Cn1c(=O)c2c(ncn2CC(=O)Nc2nc(-c3ccccc3)cs2)n(C)c1=O,IC50,[1],< 1000 nM
CCCCCc1cc(O)c(C/C=C(\C)CCC=C(C)C)c(O)c1 [CANNABIGEROL],EC50,[11],3400 nM
CCCCC[C@H](O)/C=C/[C@H]1C=CC(=O)[C@@H]1CCCCCCC(=O)O [PROSTAGLANDIN A1],EC50,[10],15.1 µM
CN1C(=O)c2cccc(CC(=O)Nc3nc(-c4ccc(Cl)c(Cl)c4)cs3)c2C1=O,inhibition,[5],86%
same,IC50,[7],250 nM
same,inhibition,[6],98%
CCc1ccc(-c2csc(NC(=O)Cn3cnc4c3c(=O)n(C)c(=O)n4C)n2)cc1,IC50,[1],< 1000 nM
COCCOC(=O)C1=C(C)NC(C)=C(C(=O)OC(C)C)C1c1cccc([N+](=O)[O-])c1 (centres undefined) [NIMODIPINE],EC50,[8],0.8 µM
COC(=O)C1=C(C)NC(C)=C(C(=O)OC)C1c1ccccc1[N+](=O)[O-] [NIFEDIPINE],EC50,[8],0.4 µM
CO/C(O)=C1\C(C)=NC(C)=C([N+](=O)[O-])[C@@H]1c1ccccc1C(F)(F)F,EC50,[8],20.8 µM
C=CCSSCC=C,EC50,[10],125 µM
same,EC50,[9],7.55 µM
CN1C(=O)c2cccc(CC(=O)Nc3nc(-c4ccc(Cl)cc4)cs3)c2C1=O,inhibition,[5],39%
same,IC50,[7],500 nM
same,inhibition,[6],93%
CC1(C)CCC[C@@]2(C)[C@H]1CC[C@@]1(CO1)[C@@H]2CC/C=C(/C=O)CC=O [MIOGADIAL],EC50,[9],0.2 µM
NC(=O)/C=C1/C(=O)N(CC2CCCC2)c2c(F)cccc21,EC50,[3],660 nM
CCC(=N\O)/C(C)=C/c1ccc(C(F)(F)F)nc1,IC50,[2],> 100 µM
S=C=NCc1ccccc1 [BENZYL ISOTHIOCYANATE],EC50,[10],0.319 µM
CCCCC/C=C/C=C1/C(=O)C=C[C@@H]1C/C=C\CCCC(=O)O,EC50,[10],5.6 µM
CN1CCC[C@H]1c1cccnc1 [NICOTINE],EC50,[10],17 µM
CC1(C)CCC[C@]2(C)[C@@H](CC/C=C(/C=O)CC=O)[C@@H](C=O)CC[C@@H]12 [MIOGATRIAL],EC50,[9],0.13 µM
Cc1ccc(N=C=O)cc1N=C=O [TOLUENE DIISOCYANATE],EC50,[4],10 µM
CN1C(=O)c2cccc(CC(=O)Nc3nc(-c4cccc(C(F)(F)F)c4)cs3)c2C1=O,inhibition,[5],60%
same,IC50,[7],500 nM
same,inhibition,[6],96%
O=C(O)/C=C1/C(=O)N(CC2CCCC2)c2c(F)cccc21,EC50,[3],510 nM
CC(C)CN1C(=O)/C(=C/C(=O)O)c2cc(F)ccc21,EC50,[3],4630 nM
CCCCC[C@H](O)/C=C/[C@H]1C=CC(=O)[C@@H]1C/C=C\CCCC(=O)O [PROSTAGLANDIN A2],EC50,[10],24 µM
CCCCCC(O)/C=C/C=O (centres undefined) [4-HYDROXYNON-2-ENAL],EC50,[12],19.9 µM
COC(=O)C1=C(C)NC(C)=C([N+](=O)[O-])C1c1ccccc1C(F)(F)F (centres undefined),EC50,[8],32.7 µM
NC(=O)c1cccc(-c2cccc(OC(=O)NC3CCCCC3)c2)c1 [URB-597],EC50,[4],24.5 µM
C/C=C/C=C/C=C\CC/C=C/C(=O)NCC(C)(C)O,EC50,[13],1100 nM
same,EC50,[10],6.6 µM
C=CCSCC=C [DIALLYL SULFIDE],EC50,[9],254 µM
O=C(O)/C=C1/C(=O)N(CC2CCCCC2)c2ccccc21,EC50,[3],4400 nM
CCCCCc1cc(O)c2c(c1C(=O)O)OC(C)(C)[C@@H]1CCC(C)=C[C@@H]21 [TETRAHYDROCANNABINOL ACID],EC50,[11],240 nM
CCC(=N\O)/C(C)=C/c1cnccc1C,IC50,[2],> 100 µM
CC(C)CN1C(=O)/C(=C/C(=O)O)c2cccc(Cl)c21,EC50,[3],610 nM
CCCCCc1cc(O)c2c(c1)OC(C)(CCC=C(C)C)C=C2 (centres undefined) [CANNABICHROMENE],EC50,[12],34.3 µM
same,EC50,[11],60 nM
O=C(O)/C=C1/C(=O)N(CC2CCC2)c2c(F)cccc21,EC50,[3],1160 nM
CN1C(=O)c2cccc(CC(=O)Nc3nc(-c4cc(F)c(C(F)(F)F)c(F)c4)cs3)c2C1=O,inhibition,[5],92%
same,IC50,[7],250 nM
same,inhibition,[6],100%
O=C(O)/C=C1/C(=O)N(Cc2ccccc2)c2ccc(F)cc21,EC50,[3],4450 nM
CCC(=N\O)/C(C)=C/c1ccc(C)nc1,IC50,[2],> 100 µM
C/C=C/C=O [CROTONALDEHYDE],EC50,[10],16 µM
O=C/C=C/c1ccccc1,EC50,[14],6.5 µM
CCCCCc1cc(O)c2c(c1)OC(C)(C)[C@@H]1CCC(C)=C[C@@H]21 [DRONABINOL],EC50,[11],230 nM
Cn1c(=O)c2c(ncn2CC(=O)Nc2nc(-c3cccc(Cl)c3)cs2)n(C)c1=O,IC50,[1],< 1000 nM
O=C(O)/C=C1/C(=O)N(CC2CCCC2)c2ccccc21,EC50,[3],3000 nM
COC(=O)c1cccc(CN2C(=O)/C(=C/C(N)=O)c3ccccc32)c1,EC50,[3],1200 nM
C=C(C)[C@@H]1CCC(C)=C[C@H]1c1c(O)cc(CCCCC)c(C(=O)O)c1O [CANNABIDIOLIC ACID],EC50,[11],12000 nM
CN(C)C(=O)/C=C1/C(=O)N(CC2CCCC2)c2c(F)cccc21,EC50,[3],3760 nM
COC(=O)C1=C(C)NC(C)=C(C(=O)OCCN(C)Cc2ccccc2)C1c1cccc([N+](=O)[O-])c1 (centres undefined) [NICARDIPINE],EC50,[8],0.5 µM
CCC(CC)CN1C(=O)/C(=C/C(=O)N2CCOCC2)c2cccc(F)c21,EC50,[3],1290 nM
CCOC(=O)C1=C(C)NC(C)=C(C(=O)OC)C1c1cccc([N+](=O)[O-])c1 (centres undefined) [NITRENDIPINE],EC50,[8],3.8 µM
COc1cccc(-c2csc(NC(=O)Cn3cnc4c3c(=O)n(C)c(=O)n4C)n2)c1,IC50,[1],< 1000 nM
CC(C)=CCC/C(C)=C/CC/C(C)=C/CSCC(=O)O [FARNESYLTHIOACETIC ACID],EC50,[9],90 µM
C=C(C)[C@@H]1CCC(C)=C[C@H]1c1c(O)cc(CCCCC)cc1O [CANNABIDIOL],EC50,[11],96 nM
CC(C)c1ccc(NC(=O)Cc2cccc3c2C(=O)N(C)C3=O)cc1,inhibition,[5],18%
same,inhibition,[6],21%
CCN(CC)C(=S)SSC(=S)N(CC)CC,EC50,[9],3 µM
CC(C)CCC(=O)c1ccoc1 [PERILLAKETONE],EC50,[10],19.7 µM
C=CCS[S+]([O-])CC=C (centres undefined) [ALLICIN],EC50,[15],51.2 µM
